Among the data in ChEMBL document CHEMBL5380787, “Optimized M24B Aminopeptidase Inhibitors for CARD8 Inflammasome Activation” (J Med Chem, 2023) are IC50 and Activity values, retold here.

Each structure is given as a SMILES string.

Test [1] deals with MV4-11. In words: Cytotoxicity against human MV4-11 cells assessed as reduction in cell viability incubated for 24 hrs by celltiter-glo assay. The following applies: MV4-11, 24 h. It is filed as functional, cell-based. In outline: (§1)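 MV4;11 cells (WT or CASP1−/−), grown in RPMI 1640 with 10% FBS at 37 °C, 5% CO2, plated 2000 cells/well, dosed by pintool across 100 μM to 15.2 nM in three-fold steps for 24 h. Viability by CellTiter-Glo luminescence after 2 min shaking and 10 min at 25 °C. IC50 as mean ± SEM of three biological replicates.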
In general terms: ATP-based viability assays read luminescence as a measure of living cells.

Test [2] has as its system MV4-11. As to the kind of experiment: Cytotoxicity against human MV4-11 cells assessed as reduction in cell viability at 0.015 to 100 uM incubated for 24 hrs by celltiter-glo assay. It is filed as functional. The following applies: dose 0.015-100 µM. Summed up: as §1
For test [3], the system named is MV4-11. In words: Cytotoxicity against CASP1 knockout human MV4-11 cells assessed as reduction in cell viability at 0.015 to 100 uM incubated for 24 hrs by celltiter-glo assay. It counts as functional. The following applies: dose 0.015-100 µM. Summed up: as §1
The target in test [4] is T1, Xaa-Pro dipeptidase (Homo sapiens, UniProt P12955).
T1 sequence (P12955 whole entry): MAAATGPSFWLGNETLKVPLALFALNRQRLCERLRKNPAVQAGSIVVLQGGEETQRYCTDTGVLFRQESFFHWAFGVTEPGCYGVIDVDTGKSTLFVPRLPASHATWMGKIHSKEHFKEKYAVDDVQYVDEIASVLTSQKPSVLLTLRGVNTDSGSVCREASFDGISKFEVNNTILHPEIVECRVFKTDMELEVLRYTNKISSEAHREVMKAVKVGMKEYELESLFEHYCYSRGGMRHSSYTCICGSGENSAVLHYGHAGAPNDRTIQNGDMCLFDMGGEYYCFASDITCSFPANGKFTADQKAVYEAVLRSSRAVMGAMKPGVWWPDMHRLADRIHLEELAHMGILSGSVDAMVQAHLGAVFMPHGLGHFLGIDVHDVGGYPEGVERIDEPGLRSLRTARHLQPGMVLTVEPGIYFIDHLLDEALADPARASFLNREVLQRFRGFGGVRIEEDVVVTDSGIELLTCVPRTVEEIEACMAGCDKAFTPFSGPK
In words: Inhibition of recombinant human PEPD using Ala-Pro as substrate assessed as alanine release by measuring increase in fluorescense signal by fluorescence based analysis.

For test [5], the system named is MV4-11. As to the kind of experiment: Cytotoxicity against CASP1 knockout human MV4-11 cells assessed as reduction in cell viability incubated for 24 hrs by celltiter-glo assay. The following applies: MV4-11, 24 h. It counts as functional, cell-based. Summed up: as §1

With `COC(=O)[C@@H]1CCCN1C(=O)[C@@H](O)[C@H](N)C(C)C`, the IC50 – broadly, the point on the concentration scale where inhibition reaches its midpoint – in test [1] is 46 µM. Also, the Activity came out at 23% in test [2] and 104% in test [3].
On to `CCCC[C@@H](N)[C@H](O)C(=O)N1CCC[C@H]1C(=O)OC`, for which the IC50 in test [1] turned out to be 11 µM. The Activity is 20% in test [2] and 98% in test [3].
On to `CC(C)C[C@@H](N)[C@H](O)C(=O)N1CCC[C@H]1CNS(C)(=O)=O`, for which the half-maximal inhibitory concentration (IC50) in test [1] and in test [4] was over 100 µM each time. Moreover, the Activity stood at 89% in test [2] and 97% in test [3].
For `COC(=O)[C@@H]1CC2(CC2)CN1C(=O)[C@@H](O)[C@H](N)CC(C)C`, the IC50 in test [1] was 8.1 µM. Further, the Activity in test [2] was 43%; in test [3], 101%.
Take `C[C@H](NC(=O)[C@@H]1CCCN1C(=O)[C@@H]1CCCN1C(=O)[C@@H](O)[C@H](N)Cc1ccccc1)C(N)=O`: the IC50 in test [5] and in test [1] was over 20 µM each time.
For the compound `CC(C)CCNC(=O)[C@@H]1CCCN1C(=O)[C@@H](O)[C@H](N)CC(C)C`, the IC50 in test [1] amounted to 15 µM. The results for the Activity in test [2] and in test [3] were 20% and 92%, respectively.
In the case of `COC(=O)[C@H](Cc1ccccc1)NC(=O)[C@@H](O)[C@H](N)CC(C)C`, the IC50 in test [1] was 5.4 µM; in test [4] it was over 100 µM. Further, the Activity in test [2] stood at 8%; in test [3], 7%.
With `CC(C)C[C@@H](N)[C@H](O)C(=O)N1CCC[C@H]1c1nnn[nH]1`, the IC50 in test [1] was over 100 µM. Besides, the Activity in test [2] turned out to be 85%; in test [3], 95%.
The matching figures for `COC(=O)[C@@H]1CCCN1C(=O)[C@@H](O)[C@H](N)CC(C)(C)C`: over 100 µM, 20% and 100%.
The matching figures for `COC(=O)[C@H](CC(C)C)NC(=O)[C@@H](O)[C@H](N)CC(C)C`: 19 µM, 30% and 12%.
For the compound `COC(=O)[C@@H]1CCCN1C(=O)[C@@H](O)[C@H](N)C12CC3CC(CC(C3)C1)C2`, in test [1], the IC50 is over 100 µM. Moreover, the Activity is recorded as 83% in test [2] and 98% in test [3].
As to `CC(C)C[C@H](NC(=O)[C@@H]1CCCN1C(=O)[C@@H](O)[C@H](N)CC(C)C)C(N)=O`, the IC50 in test [1] is over 100 µM.
Turning to `CC(C)C[C@H](NC(=O)[C@@H]1CCCN1C(=O)[C@@H](O)[C@H](N)CC(C)C)C(=O)NCCc1ccc2ccccc2c1`, in test [1], the IC50 worked out at 0.43 µM.
In the case of `CC(C)C[C@H](NC(=O)[C@@H]1CCCN1C(=O)[C@@H](O)[C@H](N)CC(C)C)C(=O)N(C)C`, the IC50 in test [1] worked out at 8.2 µM.
On to `CC(C)C[C@@H](N)[C@H](O)C(=O)N1CCC[C@H]1C(N)=O`, for which, in test [1], the IC50 turned out to be 17 µM. The Activity is on record as 35% in test [2] and 96% in test [3].
As for `CC(C)C[C@H](NC(=O)[C@@H]1CCCN1C(=O)[C@@H](O)[C@H](N)CC(C)C)C(=O)NCCc1ccc(-c2ccccc2)cc1`, the IC50 in test [1] was 0.65 µM.
Consider `COC(=O)[C@@H]1CCCN1C(=O)[C@@H](O)[C@H](N)c1ccccc1`, for which the concentration for half-maximal inhibition (IC50) in test [1] amounted to 15 µM. In addition, the figures for the Activity in test [2] and in test [3] were 32% and 97%, respectively.
As for `CC(C)C[C@H](NC(=O)[C@@H]1CCCN1C(=O)[C@@H](O)[C@H](N)CC(C)C)C(=O)NCCF`, the IC50 in test [1] came out at 3 µM.
Turning to `CC(C)C[C@H](NC(=O)[C@@H]1CCCN1C(=O)[C@@H](O)[C@H](N)CC(C)C)C(=O)N1CCC1`, in test [1], the IC50 is over 100 µM.
For the compound `CC(C)C[C@H](NC(=O)[C@@H]1CCCN1C(=O)[C@@H](O)[C@H](N)CC(C)C)C(=O)NS(=O)(=O)N(C)C`, the IC50 in test [1] is over 100 µM.
With `COC(=O)[C@@H]1CCCN1C(=O)[C@@H](O)[C@H](N)CCC(F)(F)F`, the IC50 in test [1] is over 100 µM. Also, the Activity in test [2] is listed as 68%; in test [3] it was 100%.
For the compound `CC(C)C[C@@H](N)[C@H](O)C(=O)N1CCCC1`, the IC50 in test [1] and in test [4] was over 100 µM throughout. The values for the Activity in test [2] and in test [3] were 91% and 85%, respectively.
On to `CC(C)CCNC(=O)[C@H](CC(C)C)NC(=O)[C@@H]1CCCN1C(=O)[C@@H](O)[C@H](N)CC(C)C`, for which, in test [1], the IC50 was found to be 1 µM.
Consider `COC(=O)[C@@H]1CCCN1C(=O)[C@@H](O)[C@H](N)CCCCO`, for which the IC50 in test [1] was over 100 µM. Further, the figures for the Activity in test [2] and in test [3] were 87% and 92%, respectively.
Consider `COC(=O)[C@@H]1C[C@H](F)CN1C(=O)[C@@H](O)[C@H](N)CC(C)C`, for which, in test [1], the IC50 came to 61 µM. Further, the Activity came out at 32% in test [2] and 94% in test [3].
In the same order, the values of `COC(=O)[C@@H]1CCCN1C(=O)[C@@H](O)[C@@H](N)c1cccs1` are 10 µM, 22% and 71%.
Consider `COC(=O)[C@@H]1CCCN1C(=O)[C@@H](O)[C@@H](N)c1ccco1`, for which the IC50 in test [1] is 14 µM. The figures for the Activity in test [2] and in test [3] were 23% and 71%, respectively.
Consider `COC(=O)[C@@H]1C[C@H](O)CN1C(=O)[C@@H](O)[C@H](N)CC(C)C`, for which the IC50 in test [1] and in test [4] was over 100 µM in each case. Besides, the Activity in test [2] is reported as 99%; in test [3], 102%.
As to `CONC(=O)[C@@H]1CCCN1C(=O)[C@@H](O)[C@H](N)CC(C)C`, in test [1], the IC50 is over 100 µM. Also, the Activity in test [2] amounted to 95%; in test [3], 103%.
In the case of `COC(=O)[C@@H]1CCCN1C(=O)[C@@H](O)[C@H](N)c1ccc2ccoc2c1`, the IC50 in test [1] is 60 µM. For the same compound, the Activity amounted to 44% in test [2] and 85% in test [3].
Regarding `COC(=O)[C@@H]1CCCN1C(=O)[C@@H](O)[C@H](N)Cc1ccccc1`, the IC50 in test [1] is over 100 µM. Also, the Activity amounted to 73% in test [2] and 97% in test [3].
On to `CONC(=O)[C@H](CC(C)C)NC(=O)[C@@H]1CCCN1C(=O)[C@@H](O)[C@H](N)CC(C)C`, for which the IC50 in test [1] is over 100 µM.
Same read-out and setting: the result for `CC(C)C[C@H](NC(=O)[C@@H]1CCCN1C(=O)[C@@H](O)[C@H](N)CC(C)C)C(=O)NC(C)(C)C` reads 7.3 µM.
Turning to `COC(=O)[C@@H]1CCCN1C(=O)[C@@H](O)[C@H](N)C1CC1`, the IC50 in test [1] is over 100 µM. Also, the figures for the Activity in test [2] and in test [3] were 85% and 102%, respectively.
As for `COC(=O)[C@@H]1C[C@H](C)CN1C(=O)[C@@H](O)[C@H](N)CC(C)C`, in test [1], the IC50 is 5.6 µM. Moreover, the Activity in test [2] worked out at 10%; in test [3], 96%.
